Experiments:
[1] = Plasma concentration in cPP-induced feeding rat model at 30 mg/kg, po after 2 hrs; format: ADME, organism-based; design: dose 30 mg/kg, route oral
Outline: (§1)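 Satellite rats (n = 2/dose per week), cannulated in the lateral cerebral ventricle for the feeding study, dosed orally at 3, 10 or 30 mg/kg as a suspension in 20% HP-β-cyclodextrin. Plasma was sampled 1, 2, 4, 6 or 24 h after dosing, alongside i.c.v. cPP (0.6 nmol) feeding tests. Values are given as mean with SD.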

[2] = Plasma concentration in cPP-induced feeding rat model at 10 mg/kg, po after 1 hr; format: ADME, organism-based; design: dose 10 mg/kg, route oral
Outline: (§2)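 Satellite rats (n = 2/dose) sampled each week alongside the cPP feeding test; Lu-series dosed po at 3, 10 or 30 mg/kg as suspension in 20% HP-β-cyclodextrin; plasma (ng/mL) and brain tissue (ng/g) levels taken at 1, 2, 4, 6 and 24 h post-dose; mean ± SD reported.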

[3] = Plasma concentration in cPP-induced feeding rat model at 10 mg/kg, po after 6 hrs; format: ADME, organism-based; design: dose 10 mg/kg, route oral; outline: as §2
[4] = molecular target: T1, Neuropeptide Y receptor type 5 (Homo sapiens, UniProt Q15761); test: Antagonist activity at human NPY5 receptor assessed as calcium mobilization by FLIPR assay; format: functional
T1 sequence (Q15761 whole entry): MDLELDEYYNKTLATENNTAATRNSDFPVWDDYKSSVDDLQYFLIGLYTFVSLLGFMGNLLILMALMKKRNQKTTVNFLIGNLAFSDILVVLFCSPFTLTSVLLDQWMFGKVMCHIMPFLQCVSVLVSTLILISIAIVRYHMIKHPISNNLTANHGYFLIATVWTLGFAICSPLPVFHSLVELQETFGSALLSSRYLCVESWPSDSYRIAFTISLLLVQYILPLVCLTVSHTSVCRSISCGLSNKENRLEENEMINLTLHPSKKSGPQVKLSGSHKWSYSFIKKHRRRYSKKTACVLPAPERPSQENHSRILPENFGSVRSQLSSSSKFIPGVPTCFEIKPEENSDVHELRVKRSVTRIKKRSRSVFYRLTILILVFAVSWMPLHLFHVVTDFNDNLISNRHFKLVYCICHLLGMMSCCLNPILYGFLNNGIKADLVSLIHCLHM

[5] = Drug uptake in brain of cPP-induced feeding rat model at 3 mg/kg, po after 2 hrs; format: ADME, organism-based; design: dose 3 mg/kg, route oral; conditions: read-out: Drug uptake; outline: as §2
Brain = test: Free drug level in brain of cPP-induced feeding rat model; format: ADME, tissue-based; conditions: in vivo
[6] = Half life in mouse at 1 mg/kg, iv and 2 mg/kg, po by HPLC analysis; format: ADME, organism-based; conditions: in vivo
[7] = Plasma concentration in rat at 10 mg/kg, po after 4 hrs; format: ADME, organism-based; design: dose 10 mg/kg, route oral
Outline: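 Single oral dose of 10 mg/kg in rats, two animals. Plasma was sampled at 4 h and the two values averaged. LOQ 2 ng/mL.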

[8] = Tmax in mouse at 1 mg/kg, iv and 2 mg/kg, po by HPLC analysis; format: ADME, organism-based; conditions: in vivo
[9] = Drug uptake in brain of cPP-induced feeding rat model at 10 mg/kg, po after 1 hr; format: ADME, organism-based; design: dose 10 mg/kg, route oral; conditions: read-out: Drug uptake; outline: as §2
[10] = Drug uptake in brain of cPP-induced feeding rat model at 10 mg/kg, po after 2 hrs; format: ADME, organism-based; design: dose 10 mg/kg, route oral; conditions: read-out: Drug uptake; outline: as §2
[11] = Plasma concentration in cPP-induced feeding rat model at 3 mg/kg, po after 1 hr; format: ADME, organism-based; design: dose 3 mg/kg, route oral; outline: as §2
Rattus norvegicus [12] = test: Antistress activity against chronic mild stress Sprague-Dawley rat model assessed as increase in sucrose consumption at 10 mg/kg, ip bid measured after 4 weeks; format: functional; conditions: route intraperitoneal
[13] = molecular target: Voltage-gated inwardly rectifying potassium channel KCNH2 (Homo sapiens, UniProt Q12809); test: Inhibition of human ERG by patch-clamp assay
[14] = Plasma clearance in Sprague-Dawley rat at 1 mg/kg, iv and 2 mg/kg, po by HPLC analysis; format: ADME, organism-based
Outline: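 Male Sprague-Dawley rats (200–250 g, n = 2) with jugular and carotid cannulae, dosed 1 mg/kg iv and 2 mg/kg po in crossover after 24 h washout. Vehicle was 20% beta cyclodextrin, pH adjusted with methanesulfonic acid to give a solution. Automated serial blood sampling took 12 time points over 24 h. Plasma was quantified by HPLC-MS/MS, with noncompartmental analysis.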

[15] = Plasma concentration in cPP-induced feeding rat model at 10 mg/kg, po after 4 hrs; format: ADME, organism-based; design: dose 10 mg/kg, route oral; outline: as §2
[16] = Plasma concentration in cPP-induced feeding rat model at 3 mg/kg, po after 2 hrs; format: ADME, organism-based; design: dose 3 mg/kg, route oral; outline: as §2
Cytochrome P450 2C9 = Cytochrome P450 2C9 (Homo sapiens, UniProt P11712); test: Inhibition of CYP2C9; format: ADME
[17] = Volume of distribution at steady state in mouse at 1 mg/kg, iv and 2 mg/kg, po by HPLC analysis; format: ADME, organism-based; conditions: in vivo, read-out: Vdss
[18] = molecular target: T2, Neuropeptide Y receptor type 2 (Homo sapiens, UniProt P49146); test: Antagonist activity at human NPY2 receptor assessed as calcium mobilization by FLIPR assay; format: functional
T2 sequence (P49146 whole entry): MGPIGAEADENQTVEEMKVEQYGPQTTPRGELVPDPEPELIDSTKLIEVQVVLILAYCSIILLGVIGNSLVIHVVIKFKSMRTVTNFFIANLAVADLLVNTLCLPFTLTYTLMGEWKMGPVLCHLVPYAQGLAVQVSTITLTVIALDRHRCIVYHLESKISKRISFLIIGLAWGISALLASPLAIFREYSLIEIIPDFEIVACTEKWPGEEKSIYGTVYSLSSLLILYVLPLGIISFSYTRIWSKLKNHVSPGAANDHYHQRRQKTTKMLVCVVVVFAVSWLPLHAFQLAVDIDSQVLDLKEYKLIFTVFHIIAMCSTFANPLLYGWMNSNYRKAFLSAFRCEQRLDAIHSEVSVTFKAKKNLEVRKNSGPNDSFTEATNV

[19] = Plasma concentration in cPP-induced feeding rat model at 3 mg/kg, po after 4 hrs; format: ADME, organism-based; design: dose 3 mg/kg, route oral; outline: as §1
Liver microsomes = test: Intrinsic clearance in rat liver microsome; format: ADME
[20] = Apparent permeability from apical to basolateral side of the human Caco2 cells; format: ADME, cell-based; conditions: Caco-2
[21] = Plasma protein binding in human; format: ADME, cell-free; conditions: read-out: PPB (converted)
[22] = Plasma concentration in cPP-induced feeding rat model at 30 mg/kg, po after 6 hrs; format: ADME, organism-based; design: dose 30 mg/kg, route oral; outline: as §1
[23] = Drug uptake in brain of cPP-induced feeding rat model at 10 mg/kg, po after 6 hrs; format: ADME, organism-based; design: dose 10 mg/kg, route oral; conditions: read-out: Drug uptake; outline: as §2
[24] = Plasma concentration in cPP-induced feeding rat model at 10 mg/kg, po after 2 hrs; format: ADME, organism-based; design: dose 10 mg/kg, route oral; outline: as §2
Cytochrome P450 2D6 = Cytochrome P450 2D6 (Homo sapiens, UniProt P10635); test: Inhibition of CYP2D6; format: ADME
[25] = Drug uptake in brain of cPP-induced feeding rat model at 30 mg/kg, po after 2 hrs; format: ADME, organism-based; design: dose 30 mg/kg, route oral; conditions: read-out: Drug uptake; outline: as §2
Rattus norvegicus [26] = test: Inhibition of cPP-induced food intake in po dosed rat administered 1 to 24 hrs before cPP challenge measured for 1 hr; format: functional, organism-based
Outline: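 Rats with lateral-ventricle cannulae dosed po with 20% cyclodextrin vehicle or drug (3, 10, 30 mg/kg) 1, 2, 4, 6 or 24 h before i.c.v. cPP (0.6 nmol); food intake monitored 1 h; randomized weekly crossover, n = 2/condition, 16–20 per group; percent of vehicle + cPP intake, one-way ANOVA with Newman–Keuls.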

Chain of Voltage-gated inwardly rectifying potassium channel KCNH2 (Q12809 whole entry): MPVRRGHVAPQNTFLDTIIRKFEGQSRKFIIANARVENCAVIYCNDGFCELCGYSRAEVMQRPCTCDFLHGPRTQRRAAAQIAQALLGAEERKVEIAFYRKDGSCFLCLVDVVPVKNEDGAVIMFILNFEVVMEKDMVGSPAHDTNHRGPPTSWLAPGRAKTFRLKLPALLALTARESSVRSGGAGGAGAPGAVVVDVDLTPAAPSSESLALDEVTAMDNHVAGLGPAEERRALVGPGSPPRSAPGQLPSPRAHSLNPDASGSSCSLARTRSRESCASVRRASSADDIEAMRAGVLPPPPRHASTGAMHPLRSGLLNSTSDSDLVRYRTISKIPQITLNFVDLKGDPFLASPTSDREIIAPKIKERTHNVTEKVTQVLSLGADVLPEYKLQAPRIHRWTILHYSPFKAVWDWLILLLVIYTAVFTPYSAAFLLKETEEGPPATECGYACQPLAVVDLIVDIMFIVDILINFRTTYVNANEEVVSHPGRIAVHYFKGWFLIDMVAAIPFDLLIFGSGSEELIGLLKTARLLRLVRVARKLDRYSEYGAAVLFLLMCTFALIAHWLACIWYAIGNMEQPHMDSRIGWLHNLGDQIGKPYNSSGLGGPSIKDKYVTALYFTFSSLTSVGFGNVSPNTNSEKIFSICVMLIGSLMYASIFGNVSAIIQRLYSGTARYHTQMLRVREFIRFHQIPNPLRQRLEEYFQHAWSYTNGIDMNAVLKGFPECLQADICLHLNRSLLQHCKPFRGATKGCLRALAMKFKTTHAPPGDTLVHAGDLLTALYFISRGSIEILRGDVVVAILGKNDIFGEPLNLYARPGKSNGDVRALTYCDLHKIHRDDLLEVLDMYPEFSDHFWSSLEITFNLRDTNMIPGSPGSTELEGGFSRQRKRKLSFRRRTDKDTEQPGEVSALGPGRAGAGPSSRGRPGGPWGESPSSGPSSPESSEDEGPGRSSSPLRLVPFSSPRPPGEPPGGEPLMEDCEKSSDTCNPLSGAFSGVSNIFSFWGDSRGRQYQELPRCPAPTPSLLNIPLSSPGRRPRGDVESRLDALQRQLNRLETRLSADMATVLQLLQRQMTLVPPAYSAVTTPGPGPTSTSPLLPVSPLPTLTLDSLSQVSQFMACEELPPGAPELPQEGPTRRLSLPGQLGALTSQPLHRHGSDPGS
Chain of Cytochrome P450 2C9 (P11712 whole entry): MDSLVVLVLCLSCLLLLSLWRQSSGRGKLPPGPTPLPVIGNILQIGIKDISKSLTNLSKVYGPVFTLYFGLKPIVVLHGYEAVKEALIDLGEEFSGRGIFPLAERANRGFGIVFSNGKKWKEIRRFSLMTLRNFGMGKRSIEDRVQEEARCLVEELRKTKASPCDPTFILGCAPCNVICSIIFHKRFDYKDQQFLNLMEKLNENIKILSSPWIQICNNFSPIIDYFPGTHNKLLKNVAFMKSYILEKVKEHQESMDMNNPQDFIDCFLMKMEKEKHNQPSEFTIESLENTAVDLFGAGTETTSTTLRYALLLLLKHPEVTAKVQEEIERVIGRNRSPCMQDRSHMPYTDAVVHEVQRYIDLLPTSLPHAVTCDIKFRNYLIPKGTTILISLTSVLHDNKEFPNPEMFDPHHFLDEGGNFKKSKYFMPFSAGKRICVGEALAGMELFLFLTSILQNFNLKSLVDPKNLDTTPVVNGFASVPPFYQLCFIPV
Chain of Cytochrome P450 2D6 (P10635 whole entry): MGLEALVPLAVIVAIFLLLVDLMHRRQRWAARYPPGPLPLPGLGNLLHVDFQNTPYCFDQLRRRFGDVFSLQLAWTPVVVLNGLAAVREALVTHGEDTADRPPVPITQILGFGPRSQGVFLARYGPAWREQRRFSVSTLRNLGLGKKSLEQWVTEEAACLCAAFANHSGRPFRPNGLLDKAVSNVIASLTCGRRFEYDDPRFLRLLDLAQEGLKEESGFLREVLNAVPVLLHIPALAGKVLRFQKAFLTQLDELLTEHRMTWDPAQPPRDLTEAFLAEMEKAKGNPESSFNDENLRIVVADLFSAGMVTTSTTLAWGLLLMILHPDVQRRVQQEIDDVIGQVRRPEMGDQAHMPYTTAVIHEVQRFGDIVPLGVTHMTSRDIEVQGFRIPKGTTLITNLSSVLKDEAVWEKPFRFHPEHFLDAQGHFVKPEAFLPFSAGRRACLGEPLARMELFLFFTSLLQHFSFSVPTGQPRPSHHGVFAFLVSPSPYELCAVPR

## CS(=O)(=O)NC[C@H]1CC[C@H](Nc2nc3c(s2)CCSc2ccccc2-3)CC1
[1]
  concentration at 2 h: 337 ng/mL
[2]
  concentration at 1 h: 159 ng/mL
[3]
  concentration at 6 h: 46 ng/mL
[4]
  IC50: 0.0018 µM
[5]
  concentration at 2 h: 87 ng/g
Brain
  Drug uptake: 0.4 nM
[6]
  half-life: 8.2 h
[7]
  concentration at 4 h: 320 ng/mL
[8]
  Tmax: 1.3 h
[9]
  concentration at 1 h: 179 ng/g
[10]
  concentration at 2 h: 244 ng/g
[11]
  concentration at 1 h: 54 ng/mL
Rattus norvegicus [12]
  Activity: >10%
[13]
  IC50: > 10 µM
[14]
  clearance: 18.3 mL/min/kg
[15]
  concentration at 4 h: 141 ng/mL
[16]
  concentration at 2 h: 87 ng/mL
Cytochrome P450 2C9
  IC50: > 10 µM
[17]
  Vd: 3.6 L/kg
[18]
  IC50: > 1 µM
[19]
  concentration at 4 h: 52 ng/mL
Liver microsomes
  CL: 40 mL/min
[20]
  Papp A→B: 36.7 ×10⁻⁶ cm/s
[21]
  fraction unbound: 0.018
[22]
  concentration at 6 h: 181 ng/mL
[23]
  concentration at 6 h: 124 ng/g
[24]
  concentration at 2 h: 260 ng/mL
Cytochrome P450 2D6
  IC50: > 10 µM
[25]
  concentration at 2 h: 319 ng/g
Rattus norvegicus [26]
  inhibition: Dose-dependent effect
